# In ChEMBL document CHEMBL5038610, “Ligand-based rational design, synthesis and evaluation of novel potential chemical chaperones for opsin” (Eur J Med Chem, 2021):
# The source made the active and inactive calls. The rule behind the calls is not given here.
# Species: Bos taurus
# Assay: Binding affinity to bovine opsin assessed as rate constant preincubated for 30 mins followed by […] addition and measured after 30 mins by UV-visible spectra method
# Conditions: time 60.0 min
# Method in brief: (§1)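 Opsin from bovine rod outer segments diluted to ~20-25 μM in PBS with 1% N-dodecyl-β-maltoside. Bleached with 532 nm green light, then pre-incubated with compound for 30 min at room temperature. 9-cis-retinal added, equimolar to opsin. Isorhodopsin formation read at 485 nm over 0–29 min. One-phase association fit gives the pseudo-first-order k, compared with DMSO vehicle. At least three repeats.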
row,K [min⁻¹],SMILES
1,0.62,C=CC(=O)Nc1ccc(CNC(=O)c2c(C)cccc2C)cc1
2,0.31,CC1=C(CNc2ccc(C#N)cc2)C(C)(C)CCC1
3,0.59,CC1=C(CNc2ccc(C(N)=O)cc2)C(C)(C)CCC1
4,0.63,CC1=C(/C=C/C(=O)N2CCC(C#N)CC2)C(C)(C)CCC1
5,0.2,CC(=O)/C=C/C1=C(C)CCCC1(C)C [BETA-IONONE]
6,0.61,Cc1cccc(C)c1-c1ccc(CNc2ccc(C(N)=O)cc2)o1
7,0.62,NC(=O)c1ccc(N2CCN(C(=O)c3cc(C(F)(F)F)cc(C(F)(F)F)c3)CC2)cc1
8,0.64,O=Cc1ccc(C(=O)N2CCN(c3cc(C(F)(F)F)cc(C(F)(F)F)c3)CC2)cc1
9,0.41,O=Cc1ccc(N2CCN(C(=O)c3cc(C(F)(F)F)cc(C(F)(F)F)c3)CC2)cc1

# Tested on: not listed separately
# Assay: Half life of compound
# Format: physicochemical
# Conditions: not given
row,half-life [min],SMILES
1,3.6,CC(=O)/C=C/C1=C(C)CCCC1(C)C [BETA-IONONE]

# Tested on: U2OS
# Assay: Effect on His-tagged human P23H rhodopsin expressed in U2OS cells assessed as increase localization of P23H rhodopsin using […] as substrate at 17 uM incubated for overnight and measured by immunofluorescence microscopy analysis
# Format: cell-based
# Conditions: time 12.0 hrs
# Method in brief: (§2)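 U2OS cells stably carrying C-terminal His-tagged human P23H rhodopsin, grown on polylysine coverslips. Incubated overnight in the dark with 1 μg/mL tetracycline plus compound at 17 or 20 μM (DMSO ≤0.1%); 9-cis-retinal at 5 μM serves as control. Cells fixed in 4% PFA. Surface rhodopsin stained with RetP1 before permeabilisation, total rhodopsin with anti-His after 0.1% Triton. Epifluorescence imaging, 3 independent experiments.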
row,SMILES,Activity
1,CC1=C(CNc2ccc(C#N)cc2)C(C)(C)CCC1,Active
2,O=Cc1ccc(COC(=O)c2cc(C(F)(F)F)cc(C(F)(F)F)c2)cc1,Active
3,O=C(O)c1ccc(COC(=O)c2cc(C(F)(F)F)cc(C(F)(F)F)c2)cc1,Active

# Tested on: U2OS
# Assay: Effect on His-tagged human P23H rhodopsin expressed in U2OS cells assessed as increase localization of P23H rhodopsin using […] as substrate at 17 to 20 uM incubated for overnight and measured by immunofluorescence microscopy analysis
# Format: functional, cell-based
# Conditions: dose 17-20 µM, time 12.0 hrs
# Method in brief: as §2
row,SMILES,Activity
1,C=C(C(=O)Nc1ccc(NC(=O)c2c(C)cccc2C)cc1)C(F)(F)F,Active
2,CC1=C(CNc2ccc(C(N)=O)cc2)C(C)(C)CCC1,Active
3,CC1=C(CNc2ccc(C(=O)O)cc2)C(C)(C)CCC1,Active
4,Cc1cccc(C)c1NC(=O)/C=C/c1ccc(C=O)cc1,Active
5,Cc1cccc(C)c1C(=O)N1CCN(c2ccc(C(=O)O)cc2)CC1,Active
6,Cc1cccc(C)c1/C=C/C(=O)NCc1ccc(C(=O)O)cc1,Active
7,CC1=C(/C=C/C(=O)N2CCC(NC=O)CC2)C(C)(C)CCC1,Active
8,CC1=C(/C=C/C(=O)N2CCC(C(N)=O)CC2)C(C)(C)CCC1,Active
9,Cc1cccc(C)c1N1CCN(C(=O)c2ccc(C#N)cc2)CC1,Active
10,NC(=O)c1ccc(N2CCN(C(=O)c3cc(C(F)(F)F)cc(C(F)(F)F)c3)CC2)cc1,Active
11,C=CC(=O)Nc1ccc(NC(=O)c2c(C)cccc2C)cc1,Active
12,O=Cc1ccc(C(=O)N2CCN(c3cc(C(F)(F)F)cc(C(F)(F)F)c3)CC2)cc1,Active
13,O=Cc1ccc(N2CCN(C(=O)c3cc(C(F)(F)F)cc(C(F)(F)F)c3)CC2)cc1,Active
14,C=CC(=O)Nc1ccc(NC(=O)c2cc(C(F)(F)F)cc(C(F)(F)F)c2)cc1,Active

# Tested on: HepG2
# Assay: Cytotoxicity against human HepG2 cells assessed as reduction in cell viability at 25 uM measured after 24 hrs by Cell-titre blue assay
# Format: toxicity, cell-based
# Conditions: hepg2, 24 h
# Method in brief: (§3)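 HepG2 (DMEM) or ARPE-19 (DMEM/F12) cells seeded at 1 × 10⁴ per well. Next day given medium with 2% FBS and 1 g/L glucose containing 25 μM compound, for 24 h at 37 °C. CellTiter Blue then added for 4 h; fluorescence read at 560/590 nm. Viability expressed as % of DMSO-treated cells; at least three independent measurements.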
row,SMILES,Activity
1,C=CC(=O)Nc1ccc(CNC(=O)c2c(C)cccc2C)cc1,Non-Toxic
2,CC1=C(CNc2ccc(C#N)cc2)C(C)(C)CCC1,25%
3,Cc1cccc(C)c1NC(=O)/C=C/c1ccc(C=O)cc1,Non-Toxic
4,CC1=C(/C=C/C(C)N2CCc3cc(C=O)ccc3C2)C(C)(C)CCC1 (stereo unspecified),Non-Toxic
5,O=Cc1ccc(COC(=O)c2cc(C(F)(F)F)cc(C(F)(F)F)c2)cc1,Non-Toxic
6,Cc1cccc(C)c1N1CCN(C(=O)c2ccc(C(N)=O)cc2)CC1,Non-Toxic
7,CC1=C(/C=C/C(=O)N2CCC(C#N)CC2)C(C)(C)CCC1,50%
8,CC(=O)/C=C/C1=C(C)CCCC1(C)C [BETA-IONONE],Non-Toxic
9,O=C(O)c1ccc(COC(=O)c2cc(C(F)(F)F)cc(C(F)(F)F)c2)cc1,Non-Toxic
10,NC(=O)c1ccc(N2CCN(C(=O)c3cc(C(F)(F)F)cc(C(F)(F)F)c3)CC2)cc1,Non-Toxic
11,O=Cc1ccc(C(=O)N2CCN(c3cc(C(F)(F)F)cc(C(F)(F)F)c3)CC2)cc1,Non-Toxic
12,O=Cc1ccc(N2CCN(C(=O)c3cc(C(F)(F)F)cc(C(F)(F)F)c3)CC2)cc1,Non-Toxic

# Tested on: ARPE-19
# Assay: Cytotoxicity against human ARPE-19 cells assessed as reduction in cell viability at 25 uM measured after 24 hrs by Cell-titre blue assay
# Format: toxicity, cell-based
# Conditions: arpe-19, 24 h
# Method in brief: as §3
row,SMILES,Activity
1,C=CC(=O)Nc1ccc(CNC(=O)c2c(C)cccc2C)cc1,Non-Toxic
2,Cc1cccc(C)c1NC(=O)/C=C/c1ccc(C=O)cc1,Non-Toxic
3,CC1=C(/C=C/C(C)N2CCc3cc(C=O)ccc3C2)C(C)(C)CCC1 (stereo unspecified),Non-Toxic
4,O=Cc1ccc(COC(=O)c2cc(C(F)(F)F)cc(C(F)(F)F)c2)cc1,Non-Toxic
5,Cc1cccc(C)c1N1CCN(C(=O)c2ccc(C(N)=O)cc2)CC1,Non-Toxic
6,CC(=O)/C=C/C1=C(C)CCCC1(C)C [BETA-IONONE],Non-Toxic
7,O=C(O)c1ccc(COC(=O)c2cc(C(F)(F)F)cc(C(F)(F)F)c2)cc1,Non-Toxic
8,NC(=O)c1ccc(N2CCN(C(=O)c3cc(C(F)(F)F)cc(C(F)(F)F)c3)CC2)cc1,Non-Toxic
9,O=Cc1ccc(C(=O)N2CCN(c3cc(C(F)(F)F)cc(C(F)(F)F)c3)CC2)cc1,Non-Toxic
10,O=Cc1ccc(N2CCN(C(=O)c3cc(C(F)(F)F)cc(C(F)(F)F)c3)CC2)cc1,Non-Toxic

# Target: Rhodopsin (Bos taurus) (UniProt P02699)
# Assay: Binding affinity to bovine rhodopsin assessed as rate constant preincubated for 30 mins followed by […] addition and measured after 30 mins by UV-visible spectra method
# Conditions: time 60.0 min
# Method in brief: as §1
# Chain of Rhodopsin (Bos taurus) (P02699 whole entry): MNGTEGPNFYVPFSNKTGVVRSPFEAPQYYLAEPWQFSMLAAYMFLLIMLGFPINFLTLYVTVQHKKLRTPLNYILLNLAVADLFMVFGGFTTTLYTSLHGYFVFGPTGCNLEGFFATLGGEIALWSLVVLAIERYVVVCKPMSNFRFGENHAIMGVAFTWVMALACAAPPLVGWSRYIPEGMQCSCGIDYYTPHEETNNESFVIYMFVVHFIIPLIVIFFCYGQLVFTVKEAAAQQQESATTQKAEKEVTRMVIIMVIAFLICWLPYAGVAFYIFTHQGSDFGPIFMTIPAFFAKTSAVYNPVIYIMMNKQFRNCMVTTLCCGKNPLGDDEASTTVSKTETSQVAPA
row,K [min⁻¹],SMILES
1,0.44,O=Cc1ccc(COC(=O)c2cc(C(F)(F)F)cc(C(F)(F)F)c2)cc1
2,0.62,O=C(O)c1ccc(COC(=O)c2cc(C(F)(F)F)cc(C(F)(F)F)c2)cc1
